Among the data in ChEMBL document CHEMBL3098020, “Synthesis and biological evaluation of novel 2-amino-3-aroyl-4-neopentyl-5-substituted thiophene derivatives as allosteric enhancers of the A₁ adenosine receptor” (Bioorg Med Chem, 2014) are fold change (FC) and inhibition values, retold here.

For assay [1], the target named is T1, Adenosine receptor A1 (Homo sapiens) (UniProt P30542).
T1 sequence (whole entry): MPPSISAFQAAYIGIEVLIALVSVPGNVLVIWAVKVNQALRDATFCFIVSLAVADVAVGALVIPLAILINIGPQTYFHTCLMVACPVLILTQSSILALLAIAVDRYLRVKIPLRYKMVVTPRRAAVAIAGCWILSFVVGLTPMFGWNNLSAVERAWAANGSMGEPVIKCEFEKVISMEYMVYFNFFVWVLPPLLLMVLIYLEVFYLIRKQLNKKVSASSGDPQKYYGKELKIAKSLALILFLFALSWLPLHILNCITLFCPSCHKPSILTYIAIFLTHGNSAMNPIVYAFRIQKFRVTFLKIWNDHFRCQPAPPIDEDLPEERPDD
The assay is described as follows: Potentiation of CCPA-induced displacement of [3H]-DPCPX from human adenosine A1 receptor expressed in CHO cell membranes at 10 uM after 90 mins relative to CCPA-treated control. In short, it runs like this: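 CCPA (0.01 nM–1 µM) competition against [³H]DPCPX in hA1-CHO membranes, with or without compound at 10 µM. Nonspecific binding defined with 1 µM DPCPX. Ki calculated from IC50 by the Cheng-Prusoff equation; CCPA Ki shift given as fold change; three experiments.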

Assay [2] addresses T1, Adenosine receptor A1 (Homo sapiens). The assay is described as follows: Potentiation of [3H]CCPA binding to human adenosine A1 receptor expressed in CHO cell membranes at 10 uM after 90 mins relative to [3H]CCPA-treated control.
In assay [3] the target is T2, Adenosine receptor A3 (Homo sapiens) (UniProt P0DMS8).
T2 sequence (whole entry): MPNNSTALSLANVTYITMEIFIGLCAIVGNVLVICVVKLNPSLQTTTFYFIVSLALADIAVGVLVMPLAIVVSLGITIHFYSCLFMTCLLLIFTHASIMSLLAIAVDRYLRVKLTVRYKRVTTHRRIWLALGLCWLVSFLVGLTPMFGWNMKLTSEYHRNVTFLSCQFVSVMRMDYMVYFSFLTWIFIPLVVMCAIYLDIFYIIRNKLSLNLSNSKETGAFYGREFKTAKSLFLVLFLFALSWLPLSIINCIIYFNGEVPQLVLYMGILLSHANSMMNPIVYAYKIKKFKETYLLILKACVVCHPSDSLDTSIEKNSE
The assay is described as follows: Displacement of [3H]-MRE-3008-F20 from human adenosine A3 receptor expressed in CHO cell membranes at 10 uM by scintillation counting analysis relative to control. Put shortly: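 A3-expressing CHO membranes in 50 mM Tris-HCl, 10 mM MgCl₂, 1 mM EDTA pH 7.4 with 2 nM [³H]MRE-3008-F20. Incubated 120 min at 4 °C. Compound 10 µM in 1% DMSO final. Filtration and scintillation counting; percent inhibition of specific binding.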
On the technique in general: In a radioligand displacement assay an active substance lowers the binding of a labelled ligand.

The target in assay [4] is Adenosine receptor A2a (Homo sapiens) (UniProt P29274). The assay is described as follows: Displacement of [3H]-ZM241385 from human adenosine A2A receptor expressed in CHO cell membranes at 10 uM by scintillation counting analysis relative to control. In short, it runs like this: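 A2A-expressing CHO membranes, pretreated with adenosine deaminase, in 50 mM Tris-HCl, 10 mM MgCl₂ pH 7.4 with 1 nM [³H]ZM 241385. Incubated 60 min at 4 °C. Compound 10 µM in 1% DMSO final. Filtration and scintillation counting; percent inhibition of specific binding.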

Assay [5] addresses T1, Adenosine receptor A1 (Homo sapiens). The assay is described as follows: Displacement of [3H]-DPCPX from human adenosine A1 receptor expressed in CHO cell membranes at 10 uM by scintillation counting analysis relative to control. Put shortly:
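hA1-CHO membranes, pretreated with adenosine deaminase, in 50 mM Tris-HCl pH 7.4 with 1 nM [³H]DPCPX. Incubated 120 min at 25 °C. Compound 10 µM added from 100-fold DMSO stock, 1% DMSO final. Bound ligand collected on glass-fibre filters and counted by scintillation; percent inhibition of specific binding.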

The target is the same in assay [6]. The assay is described as follows: Allosteric enhancement of human adenosine A1 receptor expressed in CHO cells assessed as inhibition of forskolin-stimulated cAMP production at 100 nM preincubated for 10 mins followed by forskolin challenge measured after 5 mins by scintillation counting analysis in presence of CCPA relative to control. It is filed as functional, cell-based. In short, it runs like this:
(§1)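 hA1-CHO cells (10⁶ cells/mL) in phosphate buffer with adenosine deaminase 1.0 IU/mL and Ro 20-1724 0.5 mM, preincubated 10 min at 37 °C. Compound added for 10 min, alone or at 100 nM with CCPA 1 pM. Forskolin 1 µM added for 5 min, stopped with cold 6% TCA. cAMP measured by [³H]-cAMP competition protein-binding assay; percent inhibition versus control; three experiments.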

Assay [7] has the same target. The assay is described as follows: Allosteric enhancement of human adenosine A1 receptor expressed in CHO cells assessed as inhibition of forskolin-stimulated cAMP production at 10 uM preincubated for 10 mins followed by forskolin challenge measured after 5 mins by scintillation counting analysis relative to control. It is filed as functional, cell-based. Put shortly: as §1

Chain of Adenosine receptor A2a (Homo sapiens) (P29274 whole entry): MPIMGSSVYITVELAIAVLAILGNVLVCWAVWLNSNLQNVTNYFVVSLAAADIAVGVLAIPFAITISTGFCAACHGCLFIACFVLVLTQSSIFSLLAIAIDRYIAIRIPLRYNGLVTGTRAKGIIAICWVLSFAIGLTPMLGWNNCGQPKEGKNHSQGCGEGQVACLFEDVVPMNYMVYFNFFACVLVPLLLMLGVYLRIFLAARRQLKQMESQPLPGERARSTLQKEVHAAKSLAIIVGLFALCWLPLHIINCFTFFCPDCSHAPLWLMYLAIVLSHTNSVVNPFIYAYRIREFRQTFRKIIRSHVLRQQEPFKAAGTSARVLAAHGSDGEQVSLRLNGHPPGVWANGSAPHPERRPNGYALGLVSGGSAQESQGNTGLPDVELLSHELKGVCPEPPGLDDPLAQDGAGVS

Turning to `CC(C)(C)Cc1c(-c2ccccc2)sc(N)c1C(=O)c1ccccc1Cl`, the values for the fold change (FC) in assay [1] and in assay [2] were 3.9 and 5.4, respectively. Moreover, the inhibition in assay [3] is 1%; in assay [4] it was 1%; in assay [5], 1%; in assay [6], 41%; in assay [7], 38%.
Consider `CC(C)(C)Cc1c(Br)sc(N)c1C(=O)c1ccc(Cl)cc1`, for which the fold change (FC) in assay [1] was determined as 4.5; in assay [2] it was 6.8. Moreover, the inhibition stood at 1% in assay [3]; 2% in assay [4]; 1% in assay [5]; 50% in assay [6]; 48% in assay [7].
Turning to `CC(C)(C)Cc1c(Br)sc(N)c1C(=O)c1cccc(C(F)(F)F)c1`, the fold change (FC) stood at 3 in assay [1] and 4.4 in assay [2]. The inhibition in assay [3] worked out at 4%; in assay [4] it was 1%; in assay [5], 1%; in assay [6], 50%; in assay [7] it was 49%.
For the compound `CC(C)(C)c1csc(N)c1C(=O)c1ccc(Cl)cc1`, the fold change (FC) in assay [1] stood at 1.6; in assay [2] it was 1.3. Moreover, the inhibition is 1% in assay [3]; 1% in assay [4]; 1% in assay [5]; 18% in assay [6]; 11% in assay [7].
In the case of `CC(C)(C)Cc1c(-c2ccc(F)cc2)sc(N)c1C(=O)c1ccc(Cl)cc1`, the figures for the fold change (FC) in assay [1] and in assay [2] were 3.7 and 5.5, respectively. Besides, the inhibition in assay [3] worked out at 9%; in assay [4], 1%; in assay [5], 1%; in assay [6] it was 52%; in assay [7], 50%.
For `CC(C)(C)Cc1c(Br)sc(N)c1C(=O)c1cccc(Cl)c1`, the values for the fold change (FC) in assay [1] and in assay [2] were 2.4 and 3.6, respectively. For the same compound, the inhibition in assay [3] is 1%; in assay [4] it was 1%; in assay [5], 1%; in assay [6] it was 48%; in assay [7], 45%.
On to `Cc1sc(N)c(C(=O)c2cccc(C(F)(F)F)c2)c1C`, for which the fold change (FC) in assay [1] was found to be 1.5; in assay [2], 1.3. The inhibition in assay [4] and in assay [5] was 1% in each case.
With `CC(C)(C)Cc1c(-c2ccco2)sc(N)c1C(=O)c1ccc(Cl)cc1`, the fold change (FC) in assay [1] was 3.5; in assay [2] it was 5.1. Besides, the inhibition in assay [3] worked out at 1%; in assay [4], 1%; in assay [5], 1%; in assay [6], 47%; in assay [7], 49%.
Regarding `CC(C)(C)Cc1c(-c2ccccn2)sc(N)c1C(=O)c1ccc(Cl)cc1`, the fold change (FC) in assay [1] came out at 2.2; in assay [2], 3.5. The inhibition in assay [3] amounted to 1%; in assay [4] it was 1%; in assay [5], 1%; in assay [6], 43%; in assay [7], 40%.
On to `CC(C)Cc1csc(N)c1C(=O)c1ccc(Cl)cc1`, for which the fold change (FC) in assay [1] turned out to be 3.4; in assay [2], 1.6. Moreover, the inhibition turned out to be 1% in assay [3]; 1% in assay [4]; 1% in assay [5]; 19% in assay [6]; 17% in assay [7].
Regarding `CC(C)(C)Cc1c(-c2ccccc2)sc(N)c1C(=O)c1cccc(C(F)(F)F)c1`, the values for the fold change (FC) in assay [1] and in assay [2] were 3.6 and 4, respectively. Moreover, the inhibition was found to be 1% in assay [3]; 1% in assay [4]; 1% in assay [5]; 39% in assay [6]; 38% in assay [7].
In the case of `CC(C)(C)Cc1c(-c2ccsc2)sc(N)c1C(=O)c1ccc(Cl)cc1`, the fold change (FC) is 4.7 in assay [1] and 6.4 in assay [2]. The inhibition in assay [3] turned out to be 4%; in assay [4], 1%; in assay [5] it was 2%; in assay [6], 67%; in assay [7], 62%.
Consider `COc1ccc(-c2sc(N)c(C(=O)c3cccc(C(F)(F)F)c3)c2CC(C)(C)C)cc1`, for which the figures for the fold change (FC) in assay [1] and in assay [2] were 1.8 and 4, respectively. The inhibition is 1% in assay [3]; 1% in assay [4]; 2% in assay [5]; 46% in assay [6]; 44% in assay [7].
As for `CC(C)(C)Cc1c(-c2ccccc2)sc(N)c1C(=O)c1ccc(Cl)c(Cl)c1`, the fold change (FC) in assay [1] turned out to be 4.8; in assay [2], 5.9. Also, the inhibition in assay [3] worked out at 6%; in assay [4], 1%; in assay [5] it was 1%; in assay [6], 57%; in assay [7], 56%.
Regarding `COc1ccccc1-c1sc(N)c(C(=O)c2ccc(Cl)cc2)c1CC(C)(C)C`, the fold change (FC) in assay [1] amounted to 1.9; in assay [2] it was 2.5. Further, the inhibition amounted to 1% in assay [3]; 1% in assay [4]; 1% in assay [5]; 29% in assay [6]; 27% in assay [7].
With `CC(C)(C)Cc1c(-c2ccc(F)cc2F)sc(N)c1C(=O)c1ccc(Cl)cc1`, the fold change (FC) in assay [1] was found to be 3.6; in assay [2], 5.3. For the same compound, the inhibition in assay [3] amounted to 1%; in assay [4] it was 1%; in assay [5], 1%; in assay [6], 49%; in assay [7] it was 48%.
As for `COc1ccc(-c2sc(N)c(C(=O)c3ccc(Cl)cc3)c2CC(C)(C)C)cc1`, the fold change (FC) in assay [1] worked out at 4.3; in assay [2], 6.1. Also, the inhibition in assay [3] was 2%; in assay [4] it was 1%; in assay [5], 1%; in assay [6], 43%; in assay [7], 44%.
With `Cc1c(Br)sc(N)c1C(=O)c1ccc(Cl)cc1`, the results for the fold change (FC) in assay [1] and in assay [2] were 1.9 and 1.8, respectively. Further, the inhibition in assay [3] came out at 1%; in assay [4], 1%; in assay [5], 1%; in assay [6] it was 25%; in assay [7] it was 21%.
Regarding `Cc1csc(N)c1C(=O)c1ccc(Cl)cc1`, the figures for the fold change (FC) in assay [1] and in assay [2] were 1.6 and 1.5, respectively. Also, the inhibition in assay [3] came out at 1%; in assay [4], 1%; in assay [5], 1%; in assay [6], 18%; in assay [7], 16%.
Take `Cc1ccc(-c2sc(N)c(C(=O)c3ccc(Cl)cc3)c2CC(C)(C)C)cc1`: the fold change (FC) in assay [1] amounted to 6; in assay [2], 6.4. Also, the inhibition was 1% in assay [3]; 1% in assay [4]; 1% in assay [5]; 58% in assay [6]; 57% in assay [7].

Usually inhibition stands for the drop in the measured response relative to a control, in per cent.
